Reference: ChEMBL document CHEMBL3217724, “Synthesis and evaluation of a series of benzothiophene acrylonitrile analogs as anticancer agents” (Medchemcomm, 2013)
Calls of active or inactive are those of the source. The calls are words filed in the database; no cut-off is given here.

What was measured:
[1] = Growth inhibition of human MOLT4 cells; type: functional; conditions: MOLT-4
Outline: (§1)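 NCI 60-human-cancer-cell-line panel, five-dose screen after a preliminary screen. GI50 is the molar concentration giving 50% growth inhibition.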

[2] = Growth inhibition of human UACC257 cells; type: functional; conditions: UACC-257
Outline: (§2)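 NCI 60-cell-line panel, five-dose screen; GI50 is the molar concentration giving 50% growth inhibition.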

SW-620 = assay: Growth inhibition of human SW620 cells; type: functional; outline: as §2
CAKI-1 = assay: Growth inhibition of human Caki1 cells; type: functional; outline: as §1
[3] = Growth inhibition of human NCI-ADR-RES cells; type: functional; outline: as §1
T47D = assay: Growth inhibition of human T47D cells; type: functional; outline: as §2
K562 = assay: Growth inhibition of human K562 cells; type: functional; outline: as §1
[4] = Growth inhibition of human HCC2998 cells; type: functional; conditions: HCC 2998; outline: as §1
[5] = Growth inhibition of human OVCAR8 cells; type: functional; conditions: OVCAR-8; outline: as §1
[6] = Growth inhibition of human OVCAR4 cells; type: functional; conditions: OVCAR-4; outline: as §1
NCI-H226 = assay: Growth inhibition of human NCI-H226 cells; type: functional; outline: as §1
DU-145 = assay: Growth inhibition of human DU145 cells; type: functional; outline: as §1
HT-29 = assay: Growth inhibition of human HT-29 cells; type: functional; outline: as §1
TK-10 = assay: Growth inhibition of human TK10 cells; type: functional; outline: as §2
CCRF-CEM = assay: Growth inhibition of human CCRF-CEM cells; type: functional; outline: as §1
[7] = Growth inhibition of human UO31 cells; type: functional; conditions: UO-31; outline: as §2
[8] = Growth inhibition of human Hs578T cells; type: functional; conditions: Hs-578T; outline: as §1
SN12C = assay: Growth inhibition of human SN12C cells; type: functional; outline: as §2
RPMI-8226 = assay: Growth inhibition of human RPMI8226 cells; type: functional; outline: as §1
NCI-H322M = assay: Growth inhibition of human NCI-H322M cells; type: functional; outline: as §1
COLO 205 = assay: Growth inhibition of human COLO205 cells; type: functional; outline: as §1
SNB-75 = assay: Growth inhibition of human SNB75 cells; type: functional; outline: as §2
[9] = Growth inhibition of human OVCAR5 cells; type: functional; conditions: OVCAR-5; outline: as §1
U-251 = assay: Growth inhibition of human U251 cells; type: functional; outline: as §2
MCF7 = assay: Growth inhibition of human MCF7 cells; type: functional; outline: as §1
KM12 = assay: Growth inhibition of human KM12 cells; type: functional; outline: as §1
[10] = Growth inhibition of human BT549 cells; type: functional; conditions: BT-549; outline: as §1
[11] = Growth inhibition of human UACC62 cells; type: functional; conditions: UACC-62; outline: as §2
MDA-MB-468 = assay: Growth inhibition of human MDA-MB-468 cells; type: functional; outline: as §1
[12] = Growth inhibition of human SF539 cells; type: functional; conditions: SF-539; outline: as §1
A498 = assay: Growth inhibition of human A498 cells; type: functional; outline: as §1
A549 = assay: Growth inhibition of human A549 cells; type: functional; outline: as §1
SK-OV-3 = assay: Growth inhibition of human SKOV3 cells; type: functional; outline: as §2
Malme-3M = assay: Growth inhibition of human MALME-3M cells; type: functional; outline: as §1
MDA-MB-231 = assay: Growth inhibition of human MDA-MB-231 cells; type: functional; outline: as §1
NCI-H460 = assay: Growth inhibition of human NCI-H460 cells; type: functional; outline: as §1
SK-MEL-2 = assay: Growth inhibition of human SK-MEL-2 cells; type: functional; outline: as §1
786-0 = assay: Growth inhibition of human 786-0 cells; type: functional; outline: as §1
HL-60(TB) = assay: Growth inhibition of human HL-60(TB) cells; type: functional; outline: as §1
SNB-19 = assay: Growth inhibition of human SNB19 cells; type: functional; outline: as §2
HOP-62 = assay: Growth inhibition of human HOP62 cells; type: functional; outline: as §1
[13] = Growth inhibition of human LOXIMVI cells; type: functional; conditions: LOX IMVI; outline: as §1
SK-MEL-28 = assay: Growth inhibition of human SK-MEL-28 cells; type: functional; outline: as §1
ACHN = assay: Growth inhibition of human ACHN cells; type: functional; outline: as §1
NCI-H23 = assay: Growth inhibition of human NCI-H23 cells; type: functional; outline: as §1
[14] = Growth inhibition of human OVCAR3 cells; type: functional; conditions: OVCAR-3; outline: as §1
[15] = Growth inhibition of human HOP92 cells; type: functional; conditions: HOP-92; outline: as §1
PC-3 [16] = assay: Growth inhibition of human PC3 cells; type: functional; outline: as §1
HCT-116 = assay: Growth inhibition of human HCT116 cells; type: functional; outline: as §1
[17] = Growth inhibition of human HCT15 cells; type: functional; conditions: HCT-15; outline: as §1
[18] = Growth inhibition of human RXF393 cells; type: functional; conditions: RXF 393; outline: as §1
M14 = assay: Growth inhibition of human M14 cells; type: functional; outline: as §1
SK-MEL-5 = assay: Growth inhibition of human SK-MEL-5 cells; type: functional; outline: as §1
IGROV-1 = assay: Growth inhibition of human IGROV1 cells; type: functional; outline: as §1
MDA-MB-435 = assay: Growth inhibition of human MDA-MB-435 cells; type: functional; outline: as §1
SF-268 = assay: Growth inhibition of human SF268 cells; type: functional; outline: as §1
SR = assay: Growth inhibition of human SR cells; type: functional; outline: as §2
LLC-PK1 [19] = assay: Resistance factor, ratio of GI50 for pig LLC-PK1 cells expressing MDR1 to GI50 for pig LLC-PK1 cells; set-up: species or system Sus scrofa
Outline: (§3)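 Porcine epithelial L-MDR1 (P-gp expressing) cells and their non-expressing parent line were exposed to compound for 72 h. Viability was read with AlamarBlue dye and GI50 derived. P-gp expression was verified by Western blot with β-actin as loading control. The resistance ratio compares GI50 in MDR1 versus parent cells.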

[20] = Growth inhibition of pig LLC-PK1 cells by Alamar Blue assay; type: cell-based, Sus scrofa
Outline: (§4)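 Cell viability was read with AlamarBlue dye in 96-well format and GI50 values derived, to assess P-gp effects. Cells were P-gp-expressing NCI/ADR-Res ovarian cancer cells and L-MDR1 porcine epithelial cells, each with its non-expressing parent line. P-gp expression was confirmed by Western blot with β-actin as loading control. Resistance is the GI50 in the P-gp line over the GI50 in the parent line.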

PC-3 [21] = assay: cells; conditions: Homo sapiens, PC-3, 72 h
[22] = Growth inhibition of human OVCAR8 cells by Alamar Blue assay; type: functional; conditions: OVCAR-8; outline: as §4
PC-3 [23] = assay: Resistance factor, ratio of GI50 for P-gp expressing docetaxel-resistant human PC3 cells to GI50 for human PC3 cells; type: functional
Outline: (§5)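 PC3 prostate cancer cells and docetaxel-resistant PC3-DR cells were exposed to drug for 72 hours in 96-well format. Viability was read with AlamarBlue dye and GI50 derived. Resistance is the GI50 in PC3-DR over the GI50 in parental PC3.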

OVCAR-8 = assay: Resistance factor, ratio of GI50 for P-gp expressing NCI-ADR-RES cells to GI50 for human OVCAR8 cells; type: functional; outline: as §4
PC-3 [24] = assay: Growth inhibition of human PC3 cells after 72 hrs by Alamar Blue assay; type: functional; conditions: PC-3, 72 h; outline: as §5
LLC-PK1 [25] = assay: Growth inhibition of pig LLC-PK1 cells expressing MDR1 by Alamar Blue assay; type: functional; conditions: Sus scrofa; outline: as §3
PC-3 [26] = assay: Induction of beta tubulin stabilization in human PC3 cells at 10 nM after 24 hrs by DAPI-staining based immunofluorescence assay; type: cell-based
Outline: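 PC3 cells were treated for 24 hours with the test agent at 1, 10 or 100 nM, or with 10 nM docetaxel or vinblastine as stabilizing and destabilizing references. Cells were immunostained for beta-tubulin (green) with DAPI nuclear counterstain (blue) and the microtubule staining pattern imaged.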

[27] = Growth inhibition of P-gp expressing human NCI-ADR-RES cells by Alamar Blue assay; type: functional
Outline: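 72-h cytotoxicity in 96-well plates with AlamarBlue viability dye, giving GI50. Line 1 uses docetaxel-resistant PC3 prostate cells (PC3-DR), and line 2 uses NCI/ADR-Res ovarian cells. P-gp expression in both was confirmed by Western blot, with β-actin as the loading control.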

COc1cc(/C(C#N)=C\c2cc3ccccc3s2)cc(OC)c1OC
GI50 [1]: < 10 nM
GI50 [2]: > 100 nM
GI50 (SW-620): < 10 nM
GI50 (CAKI-1): 37.8 nM
GI50 [3]: < 10 nM
GI50 (T47D): > 100 nM
GI50 (K562): < 10 nM
GI50 [4]: 19.2 nM
GI50 [5]: < 10 nM
GI50 [6]: < 10 nM
GI50 (NCI-H226): 17.9 nM
GI50 (DU-145): < 10 nM
GI50 (HT-29): < 10 nM
GI50 (TK-10): > 100 nM
GI50 (CCRF-CEM): < 10 nM
GI50 [7]: < 10 nM
GI50 [8]: < 10 nM
GI50 (SN12C): < 10 nM
GI50 (RPMI-8226): < 10 nM
GI50 (NCI-H322M): 18.3 nM
GI50 (COLO 205): < 10 nM
GI50 (SNB-75): < 10 nM
GI50 [9]: < 10 nM
GI50 (U-251): < 10 nM
GI50 (MCF7): < 10 nM
GI50 (KM12): < 10 nM
GI50 [10]: < 10 nM
GI50 [11]: < 10 nM
GI50 (MDA-MB-468): < 10 nM
GI50 [12]: < 10 nM
GI50 (A498): < 10 nM
GI50 (A549): < 10 nM
GI50 (SK-OV-3): < 10 nM
GI50 (Malme-3M): < 10 nM
GI50 (MDA-MB-231): < 10 nM
GI50 (NCI-H460): < 10 nM
GI50 (SK-MEL-2): < 10 nM
GI50 (786-0): < 10 nM
GI50 (HL-60(TB)): < 10 nM
GI50 (SNB-19): 39.1 nM
GI50 (HOP-62): < 10 nM
GI50 [13]: < 10 nM
GI50 (SK-MEL-28): < 10 nM
GI50 (ACHN): < 10 nM
GI50 (NCI-H23): < 10 nM
GI50 [14]: < 10 nM
GI50 [15]: < 10 nM
GI50 (PC-3 [16]): < 10 nM
GI50 (HCT-116): < 10 nM
GI50 [17]: < 10 nM
GI50 [18]: < 10 nM
GI50 (M14): < 10 nM
GI50 (SK-MEL-5): < 10 nM
GI50 (IGROV-1): < 10 nM
GI50 (MDA-MB-435): < 10 nM
GI50 (SF-268): < 10 nM
GI50 (SR): < 10 nM

CC(=O)O[C@@]12CO[C@@H]1C[C@H](O)[C@@]1(C)C(=O)[C@H](O)C3=C(C)[C@@H](OC(=O)[C@H](O)[C@@H](NC(=O)OC(C)(C)C)c4ccccc4)C[C@@](O)([C@@H](OC(=O)c4ccccc4)[C@H]21)C3(C)C.O.O.O [DOCETAXEL]
RatioGI50 (LLC-PK1 [19]): 627
GI50 [20]: 0.17 nM
GI50 (PC-3 [21]): 54 nM
GI50 [22]: 0.5 nM
RatioGI50 (PC-3 [23]): 22
RatioGI50 (OVCAR-8): 392
GI50 (PC-3 [24]): 2.5 nM
GI50 (LLC-PK1 [25]): 107 nM
Activity (PC-3 [26]): Active
GI50 [27]: 196 nM
